In ChEMBL document CHEMBL5357044, “Discovery of a dual-acting inhibitor of interleukin-1β and STATs for the treatment of inflammatory bowel disease” (RSC Med Chem, 2024):
The source made the active and inactive calls. The calls are words filed in the database; no cut-off is given here.

Experiments:
[1] = target: NACHT, LRR and PYD domains-containing protein 3 (Mus musculus, UniProt Q8R4B8); test: Inhibition of NLRP3 inflammasome activation in mouse J774.A1 cells assessed as reduction in LPS-stimulated IL-1beta level pretreated for 1 hr followed by nigericin treatment for 1 hr by ELISA; format: cell-based
Chain of NACHT, LRR and PYD domains-containing protein 3 (Q8R4B8 whole entry, the tested form may be a part): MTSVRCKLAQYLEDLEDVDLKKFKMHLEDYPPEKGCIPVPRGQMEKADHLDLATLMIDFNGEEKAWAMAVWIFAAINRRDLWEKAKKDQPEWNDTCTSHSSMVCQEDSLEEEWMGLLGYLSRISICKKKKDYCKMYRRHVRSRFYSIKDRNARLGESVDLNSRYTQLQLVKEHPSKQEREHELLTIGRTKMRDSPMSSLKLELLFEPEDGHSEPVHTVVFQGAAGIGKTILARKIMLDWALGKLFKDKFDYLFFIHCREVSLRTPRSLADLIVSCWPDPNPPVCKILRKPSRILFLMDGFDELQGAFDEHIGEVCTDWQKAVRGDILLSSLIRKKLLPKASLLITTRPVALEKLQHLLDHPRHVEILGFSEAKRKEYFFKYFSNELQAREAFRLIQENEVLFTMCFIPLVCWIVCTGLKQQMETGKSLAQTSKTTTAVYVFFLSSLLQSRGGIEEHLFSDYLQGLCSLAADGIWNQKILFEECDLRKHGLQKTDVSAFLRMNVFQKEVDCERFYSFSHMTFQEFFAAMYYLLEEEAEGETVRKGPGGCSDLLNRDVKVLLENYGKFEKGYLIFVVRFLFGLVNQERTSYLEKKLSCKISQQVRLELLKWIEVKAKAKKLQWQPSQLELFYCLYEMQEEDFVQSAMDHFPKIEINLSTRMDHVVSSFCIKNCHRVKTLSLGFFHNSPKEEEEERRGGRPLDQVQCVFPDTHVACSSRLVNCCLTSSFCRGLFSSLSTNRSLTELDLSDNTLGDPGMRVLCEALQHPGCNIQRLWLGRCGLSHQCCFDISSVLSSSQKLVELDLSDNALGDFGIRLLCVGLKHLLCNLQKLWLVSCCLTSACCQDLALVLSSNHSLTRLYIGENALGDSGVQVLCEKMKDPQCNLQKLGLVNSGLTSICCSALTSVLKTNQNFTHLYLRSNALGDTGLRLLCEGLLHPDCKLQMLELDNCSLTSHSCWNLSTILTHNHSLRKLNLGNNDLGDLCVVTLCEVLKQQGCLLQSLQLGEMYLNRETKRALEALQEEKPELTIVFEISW
Procedure, shortened: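 J774A.1 cells (DMEM, 10% FBS) primed with LPS 1 μg mL−1 for 5 h, compound 1 h, then nigericin 10 μM for 1 h. Supernatant IL-1β by ELISA; IC50 from three separate determinations.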

Mus musculus [2] = test: Anti-colitis activity against DSS-induced ulcerative colitis mouse model assessed as decrease in hemafecia at 10 mg/kg/day, po treated for 9 days; format: functional, organism-based; conditions: time 9.0 day
Procedure, shortened: (§1)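 DSS colitis: 2.5% DSS in drinking water days 1–7, water days 8–9. Salicylazosulfapyridine given daily by intragastric gavage, 10 mg kg−1. Body weight and fecal blood recorded daily; colon length measured at sacrifice on day 9.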

Mus musculus [3] = test: Anti-colitis activity against DSS-induced ulcerative colitis mouse model assessed as increase in colon length at 10 mg/kg/day, po treated for 9 days; format: functional, organism-based; conditions: time 9.0 day; procedure, shortened: as §1
Colon [4] = test: Anti-colitis activity against DSS-induced ulcerative colitis mouse model assessed as increase in goblet cells in colon tissue at 10 mg/kg/day, po for 9 days by H and E staining based analysis; format: functional, organism-based; conditions: time 9.0 day
Procedure, shortened: (§2)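 H&E-stained colon sections (×20) scored for inflammatory cell infiltration, goblet cell depletion and crypt architecture. Samples were taken on day 9 from mice given 2.5% DSS water days 1–7 and daily intragastric SASP 10 mg kg−1.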

Colon [5] = test: Anti-colitis activity against DSS-induced ulcerative colitis mouse model assessed as decrease in infiltration of inflammatory cells in colon tissue at 10 mg/kg/day, po for 9 days by H and E staining based analysis; format: functional, organism-based; conditions: time 9.0 day; procedure, shortened: as §2
Colon [6] = test: Anti-colitis activity against DSS-induced ulcerative colitis mouse model assessed as increase in crypt architecture in colon tissue at 10 mg/kg/day, po for 9 days by H and E staining based analysis; format: functional, organism-based; conditions: time 9.0 day; procedure, shortened: as §2
Mus musculus [7] = test: Anti-colitis activity against DSS-induced ulcerative colitis mouse model assessed as increase in body weight at 10 mg/kg/day, po treated for 9 days; format: functional, organism-based; conditions: time 9.0 day; procedure, shortened: as §1

## CSc1ccc(C(=O)/C=C/c2cc(O)cc(O)c2)cc1
[1]
  IC50: 1.57 µM

## Cc1cc(/C=C/C(=O)c2ccc3c(c2)COC32CNC2)cc(C)c1O
[1]
  IC50: 5.21 µM

## CCOC(=O)CSc1ccc(C(=O)/C=C/c2cc(C)c(O)c(C)c2)cc1
[1]
  IC50: 4.93 µM

## CCN(CC)C(=S)Sc1ccc(C(=O)/C=C/c2cc(C)c(O)c(C)c2)cc1
[1]
  IC50: 27.1 µM

## Cc1cc(/C=C/C(=O)c2ccc(C(=O)NCC(=O)O)cc2)cc(C)c1O
[1]
  IC50: > 50 µM

## CSc1ccc(C(=O)/C=C/c2cc(C)c(O)c(C)c2)cc1
[1]
  IC50: 3.67 µM

## Cc1cc(/C=C/C(=O)c2ccc(C(=O)NCC(=O)Nc3ccccc3)cc2)cc(C)c1O
[1]
  IC50: > 50 µM

## Cc1cc(/C=C/C(=O)c2ccc(C(=O)O)cc2)cc(C)c1O
[1]
  IC50: > 50 µM

## CCN(CC)C(=O)CNC(=O)c1ccc(C(=O)/C=C/c2cc(C)c(O)c(C)c2)cc1
[1]
  IC50: 5.95 µM

## CCOC(=O)c1ccc(C(=O)/C=C/c2cc(C)c(O)c(C)c2)cc1
[1]
  IC50: 8.36 µM

## Cc1cc(/C=C/C(=O)c2ccc(C(=O)NCC(=O)N(C)C)cc2)cc(C)c1O
[1]
  IC50: 5.97 µM

## CCN(CC)C(=S)SCCC(=O)Nc1ccc(C(=O)/C=C/c2cc(C)c(O)c(C)c2)cc1
[1]
  IC50: 3.8 µM

## Cc1cc(/C=C/C(=O)c2ccc(C(=O)N[C@@H](Cc3ccccc3)C(=O)O)cc2)cc(C)c1O
[1]
  IC50: 3.37 µM

## O=C(O)c1cc(/N=N/c2ccc(S(=O)(=O)Nc3ccccn3)cc2)ccc1O
Mus musculus [2]
  Activity: inactive
Mus musculus [3]
  Activity: Active
Colon [4]
  Activity: Active
Colon [5]
  Activity: Active
Colon [6]
  Activity: Active
Mus musculus [7]
  Activity: inactive

## COC(=O)C1(C(=O)Nc2ccc(C(=O)/C=C/c3cc(C)c(O)c(C)c3)cc2)CC1
[1]
  IC50: 3.01 µM

## COC(=O)[C@H](Cc1ccccc1)NC(=O)c1ccc(C(=O)/C=C/c2cc(C)c(O)c(C)c2)cc1
[1]
  IC50: 1.09 µM

## COC(=O)CNC(=O)c1ccc(C(=O)/C=C/c2cc(C)c(O)c(C)c2)cc1
[1]
  IC50: 1.08 µM

## COc1ccc(C(=O)/C=C/c2cc(C)c(O)c(C)c2)cc1
[1]
  IC50: 14.4 µM

## CCNC(=O)CNC(=O)c1ccc(C(=O)/C=C/c2cc(C)c(O)c(C)c2)cc1
[1]
  IC50: 3.96 µM

## CNC(=O)CNC(=O)c1ccc(C(=O)/C=C/c2cc(C)c(O)c(C)c2)cc1
[1]
  IC50: 3.02 µM

## Cc1cc(/C=C/C(=O)c2ccc(NC(=O)CCN(C)C)cc2)cc(C)c1O
[1]
  IC50: 5.97 µM
